Source: PubChem
Only some compounds are listed: those with a hit (about 4.9% of all), similar ones and a draw of the others.
STAT3 activator: STAT3 signaling activation; 190,000 tested, 0.91% active; U3A cells, IL-6 STAT3-luciferase reporter, luminescence; 100% = signal with IL-6 EC80 alone; activation (% of control), % at 5.6 µM; AID 871;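 active means activation above the screen-wide mean of compound activation plus 3 SD, cut at about 130% in these data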;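 further: 0% = background luminescence of wells with medium and substrate only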
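Material: STAT3-luciferase reporter U3A cells. Controls: IL-6-treated wells, 100% activation. Read-out: % activation versus median of IL-6-stimulated wells. Probe or stimulus: IL-6 stimulus at 33 ng/mL final. Timing: compound 1 h, then IL-6 6 h at 37 °C. Signal: reporter luminescence signal.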
APP 5'UTR act: APP 5'UTR luciferase reporter activation; 190,000 tested, 1% active; AID 1276; activation, % at 2 µM; SH-SY5Y APP 5'UTR luciferase reporter, luminescence; zero percent = DMSO vehicle wells;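 active means activation above a set limit, based on mean plus 3 SD of controls, cut at about 140% in these data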
STAT3 inh-1: reduces IL-6 driven STAT3 reporter signal. U3A cells, IL-6 STAT3-luciferase reporter, luminescence; host cell line lacks STAT1. inhibition, % at 5.5 µM. 190,000 tested, 0.89% active;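 active means inhibition above the mean inhibition across all screened compounds plus 3 SD, cut at about 44% in these data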;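 further: 0% = DMSO only wells and 100% = 100 µM nifuroxazide control wells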
STAT1 act: STAT1 signaling activation | activation (% of control), % at 5.5 µM | AID 932 | NIH 3T3 STAT1-luciferase reporter, IFN-gamma, luminescence; 100% = IFN-gamma alone, no compound | 200,000 tested, 2.6% active;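 active means activation above the screen-wide mean activation plus 3 SD, cut at about 130% in these data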;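 further: raw ratio to IFN-gamma control signal so 100% means no change and 0% no light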
NF-kB expr up: NF-kB expression increase, human neuronal cells; 190,000 tested, 1.6% active; NF-kB reporter expression; active compounds read high; fold change at 12.5 µM; AID 1239; in the data active means fold change above about 3.3
STAT1 inh: STAT1 signaling inhibition. NIH 3T3 STAT1-luciferase reporter, IFN-gamma, luminescence. inhibition, % at 5.5 µM. 200,000 tested, 0.35% active;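 active means inhibition above a set limit, the mean inhibition across all tested compounds plus 3 SD, cut at about 34% in these data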;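 further: 0% = IFN-gamma with DMSO and 100% = IFN-gamma with 300 µM nifuroxazide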
STAT3 inh-2: confirmation of STAT3 signaling inhibitors; 1,200 tested, 45% active; U3A cells, IL-6 STAT3 luciferase reporter, luminescence; cell line lacks STAT1; inhibition, % at 5.7 µM; shares compounds with STAT3 inh-1; AID 1265;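 active means inhibition above the hit cutoff computed for the primary STAT3 screen, cut at about 44% in these data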;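 further: 0% = IL-6 plus DMSO and 100% = IL-6 plus nifuroxazide control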
NFkB inh STAT3ct: counter-screen for STAT3 inhibitors: NF-kappaB inhibition. shares compounds with STAT3 inh-1. HEK293T NF-kB luciferase reporter, TNF-alpha induced. inhibition, % at 5.7 µM. 1,200 tested, 36% active. AID 1308;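 active means inhibition above the mean of solvent-only control wells plus 3 SD, cutoff set per campaign, cut at about 13% in these data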;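 further: 0% = TNF-alpha with DMSO and 100% = TNF-alpha with MG high control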
STAT1 inh STAT3c: STAT1 inhibition in STAT3 inhibitor counter-screen; 1,200 tested, 27% active; NIH 3T3 STAT1-luciferase reporter, IFN-gamma induced, luminescence; inhibition, % at 5.7 µM; shares compounds with STAT3 inh-1;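 active means inhibition above the mean plus 3 SD of solvent-only control wells, limit set per screening run, cut at about 16% in these data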;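 further: 0% = DMSO with IFN-gamma and 100% = nifuroxazide control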
The depositor's hits bear a star; x = no result shown.

SMILES	STAT3 activator	APP 5'UTR act	STAT3 inh-1	STAT1 act	NF-kB expr up	STAT1 inh	STAT3 inh-2	NFkB inh STAT3ct	STAT1 inh STAT3c
Cc1nn(C)c(C)c1CN(C)S(=O)(=O)c1ccc2ccccc2c1	36	-47	78*	69	0.81	33	80*	30*	24*
O=C(CN1C(=O)C(c2ccc(F)cc2)=NC12CCCC2)Nc1ccc(F)cc1	54	-20	58*	78	0.9	23	54*	14*	22*
Cc1ccc(-c2nc3n(n2)Cc2ccccc2-3)cc1	63	197*	49*	78	4.2*	24	-1	18*	-37
COc1cc2c(cc1NC(=O)C(C)N1CCN(S(=O)(=O)c3ccc(C)c(C)c3)CC1)oc1ccccc12 (configuration not stated)	102	12	-3	99	0.88	1	x	x	x
CC(C)c1cc(C(N)=O)c(NC(=O)c2cccc(COc3ccc(Cl)cc3)c2)s1	48	80	63*	68	3	34*	32	8	11
CC1=CC(=O)c2c(O)ccc(O)c2C1=O	x	-7	x	94	2.1	5	x	x	x
Nc1nc(C(F)(F)F)c(Br)c(=O)n1N	99	-14	3	98	1.1	3	x	x	x
O=C(C1CCN(S(=O)(=O)c2cccc3cccnc23)CC1)N1CCN(c2ccc(Cl)cc2)CC1	65	-15	47*	77	0.65	26	30	14*	24*
CN1C(=O)/C(=C/c2ccccc2OCc2cccc(F)c2)NC1=S	94	6	16	103	0.9	-6	x	x	x
O=C(O)c1ccc2nc(-c3ccccc3)sc2c1	36	44	79*	68	9.1*	36*	46*	18*	-30
O=C(Nc1ccc(-c2cn3ccsc3n2)cc1)c1ccc(F)c(S(=O)(=O)N2CCOCC2)c1	67	12	45*	93	0.37	7	35	1	1
CCOCCCNCC(=O)Nc1ccc(S(=O)(=O)NC(C)CC)cc1 (configuration not stated)	90	9	17	97	1.2	3	x	x	x
COC(=O)c1ccc(NC(=O)CCN2CCN(CCC(=O)Nc3ccc(C(=O)OC)cc3)CC2)cc1	61	4	49*	104	0.97	0	38	8	4
COc1c(F)c(F)c(C(=O)Nc2c(C)cc(Br)cc2C)c(F)c1F	87	1	22	97	1.3	2	x	x	x
Cc1ccc(-c2nc(CN(C)Cc3cccc4cnccc34)c(C)o2)s1	86	-17	21	90	0.94	10	x	x	x
Cn1c(N=NC(=O)c2ccccc2)c(O)c2ccccc21	61	135	46*	143*	2.8	-48	13	-16	-112
C/C(=N\NC(=O)c1nn(C)cc1Br)c1ccncc1	94	-2	6	113	1.3	-15	x	x	x
Cc1cccc(NC(=O)Nc2ccc(C)cc2Br)c1	101	82	2	123	1.6	-26	x	x	x
COc1ccc(NC(=O)CSc2ncccc2C(=O)OC(C)C)cc1OC	61	-5	51*	85	0.85	17	37	8	17*
CC(=O)NC1C(=O)N=C(SCC(=O)Nc2cccc(Cl)c2)NC1=O (configuration not stated)	109	-18	-2	96	0.98	4	x	x	x
CN(C)c1ccc(-c2n(C)c3ccccc3[n+]2C)cc1	40	x	74*	83	0.73	19	65*	-7	24*
CN(C)/C=N/NC(=O)c1ccc(Cl)cc1	98	-6	5	104	1.2	-5	x	x	x
CCOC(=O)N1CCN(C(=O)CSCC(=O)Nc2nc(-c3ccc(-c4ccccc4)cc3)cs2)CC1	44	124	72*	100	1.2	0	73*	15*	-8
Cc1sc2ncnc(NCC3COc4ccccc4O3)c2c1C (configuration not stated)	36	-8	74*	76	0.48	27	83*	32*	23*
C/C(=N\NC(=O)C1=NNC(=O)C1C)c1cccs1 (configuration not stated)	105	17	-2	114	1.7	-16	x	x	x
SMILES	STAT3 activator	APP 5'UTR act	STAT3 inh-1	STAT1 act	NF-kB expr up	STAT1 inh	STAT3 inh-2	NFkB inh STAT3ct	STAT1 inh STAT3c
Cc1ccsc1/C=C1\CCc2ccccc2C1=O	34	138*	78*	71	3.5*	32	48*	11	-40
Fc1cccc(F)c1/C=C/c1ccc2ccccc2n1	55	166*	56*	103	4.4*	-3	7	23*	-30
CC(Cc1ccsc1)NC(=O)CCc1nnc(COc2ccccc2)o1 (configuration not stated)	117	23	-14	98	1.7	0	x	x	x
CCC(=O)Nc1ccc2c(c1)ncn2C	108	-8	-6	107	1	-7	x	x	x
COc1ccc(Cl)cc1NC(=O)CN(C)CC(=O)Nc1ccc(C)cc1Br	104	1	-2	100	1.9	-2	x	x	x
COCCN(CCOC)C(=O)c1ccc(SCc2ccc(C)cc2)c([N+](=O)[O-])c1	103	6	4	95	1.1	5	x	x	x
CC(=O)c1c(C)[nH]c(C(=O)COc2cc(C)ccc2C(C)C)c1C	45	-5	68*	75	1.3	27	73*	21*	22*
C/C(=N/NC(=O)c1cc(C2CC2)[nH]n1)c1cccs1	36	120	76*	76	3.1	26	52*	19*	-8
O=C(NC(=S)N1CCc2ccccc21)c1ccccc1Br	105	16	-11	99	1.2	1	x	x	x
CCOC(=O)c1sc(NC(=O)c2cc3c(s2)CCC(C)C3)nc1C (configuration not stated)	54	16	56*	98	1.7	2	-7	-9	-43
CC(C)(C)c1ccc(-c2noc(CCC(=O)N3CCOCC3)n2)cc1	61	-3	51*	88	3.2	12	21	6	-10
COc1ccccc1-c1nnc(SCc2nc3ccccc3s2)n1C	129	13	-33	104	1.4	-4	x	x	x
CC(=O)c1cccc(NC(=O)NNC(=O)CCC(=O)Nc2ccc(C)c(C)c2)c1	98	-7	13	104	0.94	-5	x	x	x
CC(C)OC(=O)Nc1ccc2c(c1)N(C(=O)CCN1CCOCC1)c1ccccc1CC2	99	-7	3	93	0.56	5	x	x	x
COc1ccc(/C=N/N=C(\N)c2nonc2N)cc1	61	191*	51*	73	9.4*	28	28	-10	-117
